Assay results from ChEMBL document CHEMBL3352443, “Synthesis of new heterocyclic lupeol derivatives as nitric oxide and pro-inflammatory cytokine inhibitors” (Bioorg Med Chem Lett, 2014).

Experiments:
[1] = Cytotoxicity against mouse RAW264.7 cells assessed as cell viability at IC50 by MTT assay relative to control; assay type: cell-based; conditions: read-out: Activity
[2] = Cytotoxicity against mouse J774A1 cells assessed as cell viability at IC50 by MTT assay relative to control; assay type: cell-based, J774.A1; conditions: read-out: Activity
[3] = tested on: RAW264.7; experiment: Antiinflammatory activity in mouse RAW264.7 cells assessed as inhibition of LPS-induced NO production incubated for 1 hr prior to LPS challenge measured after 24 hrs by Griess method; assay type: functional, cell-based
Method in brief: (§1)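 NO release was measured in LPS-stimulated macrophages, and IC50 values were derived from it. Data are mean ± SD of three separate experiments, each run in triplicate.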

[4] = Antiinflammatory activity in mouse J774A1 cells assessed as inhibition of LPS-induced NO production incubated for 1 hr prior to LPS challenge measured after 24 hrs by Griess method; assay type: functional, cell-based; conditions: J774.A1; method in brief: as §1
[5] = tested on: RAW264.7; experiment: Antiinflammatory activity in mouse RAW264.7 cells assessed as inhibition of LPS-induced TNF-alpha production at 20 ug/ml incubated for 1 hr prior to LPS challenge measured after 6 hrs by sandwich ELISA relative to control; assay type: functional
Method in brief: (§2)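 Compounds were tested at 20 µg/mL on LPS-stimulated cells. TNF-α and IL-1β released into the medium were quantified with an ELISA kit following the kit protocol and expressed as % inhibition. Data are mean ± SD of three separate experiments, each run in triplicate.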

[6] = Antiinflammatory activity in mouse J774A1 cells assessed as inhibition of LPS-induced TNF-alpha production at 20 ug/ml incubated for 1 hr prior to LPS challenge measured after 6 hrs by sandwich ELISA relative to control; assay type: functional; conditions: J774.A1; method in brief: as §2
[7] = tested on: RAW264.7; experiment: Antiinflammatory activity in mouse RAW264.7 cells assessed as inhibition of LPS-induced IL-1beta production at 20 ug/ml incubated for 1 hr prior to LPS challenge measured after 12 hrs by sandwich ELISA relative to control; assay type: functional; method in brief: as §2
[8] = Antiinflammatory activity in mouse J774A1 cells assessed as inhibition of LPS-induced IL-1beta production at 20 ug/ml incubated for 1 hr prior to LPS challenge measured after 12 hrs by sandwich ELISA relative to control; assay type: functional; conditions: J774.A1; method in brief: as §2

| Structure (SMILES) | IC50 [3] | IC50 [4] | viability [1] | viability [2] | inhibition at 20 µg/mL [5] | inhibition at 20 µg/mL [6] | inhibition at 20 µg/mL [7] | inhibition at 20 µg/mL [8] |
| --- | --- | --- | --- | --- | --- | --- | --- | --- |
| C=C(C)[C@@H]1CC[C@]2(C)CC[C@]3(C)[C@H](CC[C@@H]4[C@@]5(C)Cc6c([nH]c7ccc(Cl)cc67)C(C)(C)[C@@H]5CC[C@]43C)[C@@H]12 | 35.6 µM | 33.2 µM | 93.3% | 92.7% | – | – | – | – |
| C=C(C)[C@@H]1CC[C@]2(C)CC[C@]3(C)[C@H](CC[C@@H]4[C@@]5(C)CC[C@H](N(O)c6ccccc6)C(C)(C)[C@@H]5CC[C@]43C)[C@@H]12 | 48.7 µM | 47.7 µM | 79.3% | 82.5% | – | – | – | – |
| COC(=O)[C@@H](N)CCCNC(=N)N[N+](=O)[O-] [L-NAME] | 69.2 µM | 73.2 µM | – | – | – | – | – | – |
| C=C(C)[C@@H]1CC[C@]2(C)CC[C@]3(C)[C@H](CC[C@@H]4[C@@]5(C)CCC(=S)C(C)(C)[C@@H]5CC[C@]43C)[C@@H]12 | 36.2 µM | 36.3 µM | 94.3% | 91.9% | – | – | – | – |
| C=C(C)[C@@H]1CC[C@]2(C)CC[C@]3(C)[C@H](CC[C@@H]4[C@@]5(C)CCC(=O)C(C)(C)[C@@H]5CC[C@]43C)[C@@H]12 [LUPENONE] | 38.5 µM | 38.8 µM | 89.6% | 87.7% | – | – | – | – |
| C=C(C)[C@@H]1CC[C@]2(C)CC[C@]3(C)[C@H](CC[C@@H]4[C@@]5(C)CC[C@H](OC(C)=O)C(C)(C)[C@@H]5CC[C@]43C)C12 (single isomer, unassigned) [LUPENYL ACETATE] | 36.7 µM | 33.2 µM | 80.3% | 83.5% | – | – | – | – |
| C=C(C)[C@@H]1CC[C@]2(C)CC[C@]3(C)[C@H](CC[C@@H]4[C@@]5(C)CC[C@H](O)C(C)(C)[C@@H]5CC[C@]43C)[C@@H]12 [LUPEOL] | 37.3 µM | 34.5 µM | 87.3% | 88.3% | – | – | – | – |
| C=C(C)[C@@H]1CC[C@]2(C)CC[C@]3(C)[C@H](CC[C@@H]4[C@@]5(C)CC[C@H](OC(=O)CCC(=O)O)C(C)(C)[C@@H]5CC[C@]43C)[C@@H]12 | 39.2 µM | 39.3 µM | 91.3% | 90.1% | – | – | – | – |
| C=C(C)[C@@H]1CC[C@]2(C)CC[C@]3(C)[C@H](CC[C@@H]4[C@@]5(C)Cc6c([nH]c7ccc(F)cc67)C(C)(C)[C@@H]5CC[C@]43C)[C@@H]12 | 41.7 µM | 41.7 µM | 95.2% | 92.1% | – | – | – | – |
| C=C(C=O)[C@@H]1CC[C@]2(C)CC[C@]3(C)[C@H](CC[C@@H]4[C@@]5(C)CC[C@H](O)C(C)(C)[C@@H]5CC[C@]43C)[C@@H]12 | 42.9 µM | 37 µM | 95.2% | 92.1% | – | – | – | – |
| C=C(C)[C@@H]1CC[C@]2(C)CC[C@]3(C)[C@H](CC[C@@H]4[C@@]5(C)CC/C(=N\O)C(C)(C)[C@@H]5CC[C@]43C)[C@@H]12 | 46 µM | 44.6 µM | 95.7% | 93.6% | – | – | – | – |
| C=C(C)[C@@H]1CC[C@]2(C)CC[C@]3(C)[C@H](CC[C@@H]4[C@@]5(C)CC[C@H](OC(=O)CC(C)(C)C(=O)O)C(C)(C)[C@@H]5CC[C@]43C)[C@@H]12 | 39.2 µM | 42.6 µM | 87.6% | 83.6% | – | – | – | – |

The next compounds have a lower IC50 [3] than those just listed; values first:

| IC50 [3] | IC50 [4] | Structure (SMILES) | viability [1] | viability [2] | inhibition at 20 µg/mL [5] | inhibition at 20 µg/mL [6] | inhibition at 20 µg/mL [7] | inhibition at 20 µg/mL [8] |
| --- | --- | --- | --- | --- | --- | --- | --- | --- |
| 32.4 µM | 32.4 µM | C=C(C)[C@@H]1CC[C@]2(C)CC[C@]3(C)[C@H](CC[C@@H]4[C@@]5(C)Cc6nccnc6C(C)(C)[C@@H]5CC[C@]43C)[C@@H]12 | 95.2% | 93.3% | – | – | – | – |
| 31.7 µM | 31.7 µM | C=C(C)[C@@H]1CC[C@]2(C)CC[C@]3(C)[C@H](CC[C@@H]4[C@@]5(C)Cc6c([nH]c7ccccc67)C(C)(C)[C@@H]5CC[C@]43C)[C@@H]12 | 91.8% | 90.3% | – | – | – | – |
| 30.6 µM | 28.6 µM | C=C(C)[C@@H]1CC[C@]2(C)CC[C@]3(C)[C@H](CC[C@@H]4[C@@]5(C)Cc6c([nH]c7c(CC)cccc67)C(C)(C)[C@@H]5CC[C@]43C)[C@@H]12 | 91.5% | 91.7% | 39.1% | 29.4% | 11.4% | 10.1% |
| 27.8 µM | 28.6 µM | C=C(C)[C@@H]1CC[C@]2(C)CC[C@]3(C)[C@H](CC[C@@H]4[C@@]5(C)Cc6c([nH]c7ccc(C)cc67)C(C)(C)[C@@H]5CC[C@]43C)[C@@H]12 | 89.3% | 87% | – | – | – | – |
| 25.9 µM | 23.2 µM | C=C(C)[C@@H]1CC[C@]2(C)CC[C@]3(C)[C@H](CC[C@@H]4[C@@]5(C)Cc6c([nH]c7c(C)ccc(C)c67)C(C)(C)[C@@H]5CC[C@]43C)[C@@H]12 | 93.2% | 91.5% | 32.8% | 31.1% | 22.8% | 17.2% |
| 23.9 µM | 18.4 µM | C=C(C)[C@@H]1CC[C@]2(C)CC[C@]3(C)[C@H](CC[C@@H]4[C@@]5(C)Cc6c([nH]c7ccc(Br)cc67)C(C)(C)[C@@H]5CC[C@]43C)[C@@H]12 | 91.4% | 90.8% | 39.2% | 31.5% | 19.7% | 16.2% |
| 22.6 µM | 25.2 µM | C=C(C)[C@@H]1CC[C@]2(C)CC[C@]3(C)[C@H](CC[C@@H]4[C@@]5(C)Cc6c([nH]c7ccc(I)cc67)C(C)(C)[C@@H]5CC[C@]43C)[C@@H]12 | 95.2% | 93.3% | 42.3% | 37% | 22.9% | 17.3% |
| 11 µM | 18.5 µM | COc1cc(/C=C/C(=O)CC(=O)/C=C/c2ccc(O)c(OC)c2)ccc1O [CURCUMIN] | – | – | – | – | – | – |
